The record followed here is ChEMBL document CHEMBL1127330, “N-Phosphonomethyl dipeptides and their phosphonate prodrugs, a new generation of neutral endopeptidase (NEP, EC 3.4.24.11) inhibitors” (J Med Chem, 1994).

System in one assay: not listed separately
The experiment in a line: Ratio of maximum plasma concentration (C) measured ex vivo to that of IC50 of (10a or 10c) in rat treated intravenously with 10 mg/kg. The class given is functional. The following applies: route intravenous. The essentials:
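Conscious rats, femorally catheterised 24 h earlier, dosed iv at 10 mg/kg. Arterial blood was sampled before and at intervals after dosing into EDTA, then centrifuged. Plasma was ultrafiltered through a 30 000 MW cutoff with 0.1 N HCl at 10 °C. Unbound active inhibitor in the ultrafiltrate was measured by GAAP/rat kidney membrane NEP assay and expressed relative to the IC50 of the active metabolite.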
On to `CCOC(=O)CCNC(=O)C(Cc1ccc(-c2ccccc2)cc1)NCP(=O)(OCOC(=O)C(C)C)OCOC(=O)C(C)C` (configuration not stated), for which the Ratio is recorded as 535.

Turning to `CCN(CC)C(=O)COC(=O)CCNC(=O)[C@H](Cc1ccc(-c2ccccc2)cc1)NCP(=O)(Oc1ccccc1)Oc1ccccc1`, the Ratio was 135.

For `CC(C)(C)C(=O)OCOP(=O)(CNC(Cc1ccc(-c2ccccc2)cc1)C(=O)NCCC(=O)O)OCOC(=O)C(C)(C)C` (configuration not stated), the Ratio came out at 322.

Turning to `CCCCCCCC(=O)OC(OP(=O)(O)CNC(Cc1ccc(-c2ccccc2)cc1)C(=O)NCCC(=O)OCC)C(C)C` (configuration not stated), the Ratio turned out to be 50.

With `CCOC(=O)CCNC(=O)C(Cc1ccc(-c2ccccc2)cc1)NCP(=O)(OC(OC(=O)CC)C1CCCCC1)OC(OC(=O)CC)C1CCCCC1` (configuration not stated), the Ratio was 64.

On to `CCC(=O)OC(C)OP(=O)(CNC(Cc1ccc(-c2ccccc2)cc1)C(=O)NCCC(=O)O)OC(C)OC(=O)CC` (configuration not stated), for which the Ratio stood at 283.

`CCOC(=O)CCNC(=O)C(Cc1ccc(-c2ccccc2)cc1)NCP(=O)(OCOC(=O)C(C)(C)C)OCOC(=O)C(C)(C)C` (configuration not stated): the Ratio was found to be 816.

As for `O=C(CCNC(=O)[C@H](Cc1ccc(-c2ccccc2)cc1)NCP(=O)(Oc1ccccc1)Oc1ccccc1)OCc1ccccc1`, the Ratio is 75.

For `COc1cccc(OP(=O)(CN[C@@H](Cc2ccc(-c3ccccc3)cc2)C(=O)NCCC(=O)O)Oc2cccc(OC)c2)c1`, the Ratio is 240.

In the case of `O=C(O)CCNC(=O)[C@H](Cc1ccc(-c2ccccc2)cc1)NCP(=O)(OC1CCc2ccccc21)OC1CCc2ccccc21` (some centres not stated), the Ratio is 41.

For the compound `COc1ccc(OP(=O)(CN[C@@H](Cc2ccc(-c3ccccc3)cc2)C(=O)NCCC(=O)O)Oc2ccc(OC)cc2)cc1`, the Ratio was 5.

Consider `Cc1ccc(OP(=O)(CN[C@@H](Cc2ccc(-c3ccccc3)cc2)C(=O)NCCC(=O)O)Oc2ccc(C)cc2)cc1`, for which the Ratio is on record as 31.

With `O=C(CCNC(=O)[C@H](Cc1ccc(-c2ccccc2)cc1)NCP(=O)(Oc1ccccc1)Oc1ccccc1)OC1CCc2ccccc21` (some centres not stated), the Ratio is given as 69.

With `CCOC(=O)CCNC(=O)[C@H](Cc1ccc(-c2ccccc2)cc1)NCP(=O)(Oc1ccccc1)Oc1ccccc1`, the Ratio is 160.

Turning to `CCC(=O)OC(OP(=O)(CNC(Cc1ccc(-c2ccccc2)cc1)C(=O)NCCC(=O)O)OC(OC(=O)CC)C(C)C)C(C)C` (configuration not stated), the Ratio turned out to be 380.

On to `CCOC(=O)CCNC(=O)C(Cc1ccc(-c2ccccc2)cc1)NCP(=O)(OC(OC(=O)C(C)C)C(C)C)OC(OC(=O)C(C)C)C(C)C` (configuration not stated), for which the Ratio came out at 97.

Regarding `CCCc1ccc(OP(=O)(CN[C@@H](Cc2ccc(-c3ccccc3)cc2)C(=O)NCCC(=O)O)Oc2ccc(CCC)cc2)cc1`, the Ratio came out at 18.

Take `Cc1cc(C)cc(OP(=O)(CN[C@@H](Cc2ccc(-c3ccccc3)cc2)C(=O)NCCC(=O)O)Oc2cc(C)cc(C)c2)c1`: the Ratio is 149.

Regarding `CC(C)N(C(=O)COC(=O)CCNC(=O)[C@H](Cc1ccc(-c2ccccc2)cc1)NCP(=O)(O)Oc1ccccc1)C(C)C`, the Ratio is given as 5.

Take `Cc1ccc(OP(=O)(CN[C@@H](Cc2ccc(-c3ccccc3)cc2)C(=O)NCCC(=O)O)Oc2ccc(C)c(C)c2)cc1C`: the Ratio was 40.

Turning to `O=C(CCNC(=O)[C@H](Cc1ccc(-c2ccccc2)cc1)NCP(=O)(O)Oc1ccccc1)OCc1ccccc1`, the Ratio was found to be 16.

For `CCOC(=O)CCNC(=O)C(Cc1ccc(-c2ccccc2)cc1)NCP(=O)(OC(OC(=O)CC)C(C)C)OC(OC(=O)CC)C(C)C` (configuration not stated), the Ratio was 503.

Regarding `O=C(O)CCNC(=O)[C@H](Cc1ccc(-c2ccccc2)cc1)NCP(=O)(Oc1ccccc1)Oc1ccccc1`, the Ratio came out at 225.

As to `O=C(O)CCNC(=O)[C@H](Cc1ccc(-c2ccccc2)cc1)NCP(=O)(O)Oc1ccccc1`, the Ratio is 41.

For `CCN(CC)C(=O)COC(=O)CCNC(=O)[C@H](Cc1ccc(-c2ccccc2)cc1)NCP(=O)(O)Oc1ccccc1`, the Ratio is 9.

`CC(C)c1ccc(OP(=O)(CN[C@@H](Cc2ccc(-c3ccccc3)cc2)C(=O)NCCC(=O)O)Oc2ccc(C(C)C)cc2)cc1`: the Ratio is recorded as 40.

In the next assay the target is T1, Neprilysin (Rattus norvegicus, UniProt P07861).
T1 sequence (P07861 whole entry): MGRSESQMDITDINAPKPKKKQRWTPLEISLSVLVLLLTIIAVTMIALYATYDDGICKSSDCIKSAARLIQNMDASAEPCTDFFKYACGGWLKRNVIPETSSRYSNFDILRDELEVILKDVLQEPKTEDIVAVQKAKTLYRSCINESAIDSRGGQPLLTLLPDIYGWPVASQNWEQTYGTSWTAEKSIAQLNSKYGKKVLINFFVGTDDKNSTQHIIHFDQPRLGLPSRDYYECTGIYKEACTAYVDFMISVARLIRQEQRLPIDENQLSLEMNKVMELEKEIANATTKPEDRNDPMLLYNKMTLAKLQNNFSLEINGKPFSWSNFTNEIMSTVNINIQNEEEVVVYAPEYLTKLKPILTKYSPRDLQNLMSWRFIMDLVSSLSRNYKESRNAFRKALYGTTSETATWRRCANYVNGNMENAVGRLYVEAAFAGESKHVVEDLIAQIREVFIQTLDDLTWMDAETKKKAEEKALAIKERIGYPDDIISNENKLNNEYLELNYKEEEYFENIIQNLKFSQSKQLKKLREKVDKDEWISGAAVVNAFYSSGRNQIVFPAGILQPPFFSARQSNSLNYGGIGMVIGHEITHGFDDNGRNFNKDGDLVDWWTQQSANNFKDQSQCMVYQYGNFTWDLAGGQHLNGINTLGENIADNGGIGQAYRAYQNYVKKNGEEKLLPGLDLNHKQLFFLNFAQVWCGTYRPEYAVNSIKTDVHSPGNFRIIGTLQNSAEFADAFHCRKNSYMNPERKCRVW
As to the kind of experiment: In vitro inhibition of Neutral endopeptidase (NEP) enzyme.
Settings: not given
Turning to `O=C(O)c1ccc(NC(=O)C(Cc2ccc(-c3ccccc3)cc2)NCP(=O)(O)O)cc1` (configuration not stated), half-maximal inhibition (IC50) required 10 nM.

For the compound `CCOC(=O)CCNC(=O)C(Cc1ccc(-c2ccccc2)cc1)NCP(=O)(O)O` (configuration not stated), the IC50 was 120 nM.

As for `CCOP(=O)(CNC(Cc1ccc(-c2ccccc2)cc1)C(=O)NCCC(=O)O)OCC` (configuration not stated), the IC50 was over 1000 nM.

Compound `O=C(O)CCNC(=O)C(Cc1ccc(-c2ccccc2)cc1)NCP(=O)(O)OCc1ccccc1` (configuration not stated) had an IC50 of 1000 nM.

On to `O=C(O)CCNC(=O)C(Cc1ccccc1)OP(=O)(O)CNC(=O)OCc1ccccc1` (configuration not stated), for which the IC50 was over 1000 nM.

For `C[C@H](NC(=O)C(Cc1ccc(-c2ccccc2)cc1)NCP(=O)(O)O)C(=O)O` (some centres not stated), the midpoint of inhibition, the IC50, lay at 3 nM.

For `O=C(O)CCNC(=O)C(Cc1ccccc1)OP(=O)(O)CCc1ccccc1` (configuration not stated), the concentration for half-maximal inhibition (IC50) was over 1000 nM.

Consider `O=C(O)CCNC(=O)C(Cc1ccccc1)CP(=O)(O)OCCc1ccccc1` (configuration not stated), for which the IC50 is over 1000 nM.

In the case of `O=C(N[C@H](C(=O)O)c1ccccc1)C(Cc1ccc(-c2ccccc2)cc1)NCP(=O)(O)O` (some centres not stated), inhibition was half-maximal at 2 nM (IC50). That is a single-digit nanomolar value.

Consider `O=C(O)CCNC(=O)[C@@H](Cc1ccc(-c2ccccc2)cc1)NCP(=O)(O)O`, for which the IC50 is 1800 nM. Compared with the last compound, the IC50 is about 900-fold higher.

In turn, `O=C(O)CCNC(=O)[C@H](Cc1ccc(-c2ccccc2)cc1)NCP(=O)(O)O` showed an IC50 of 1.9 nM. Against the preceding compound, the IC50 is about 950-fold lower.

`O=C(O)CCNC(=O)C(Cc1ccc(-c2ccccc2)cc1)NCP(=O)(O)O` (configuration not stated) registered an IC50 of 4 nM. Compared with the last compound, the IC50 is about 2.1-fold higher.

`CC(C)C[C@H](NP(=O)(O)O[C@@H]1O[C@@H](C)[C@H](O)[C@@H](O)[C@H]1O)C(=O)N[C@@H](Cc1c[nH]c2ccccc12)C(=O)O` [PHOSPHORAMIDON] showed an IC50 of 27 nM. Compared with the last compound, the IC50 is about 6.8-fold higher.

Regarding `O=C(O)CCNC(=O)C(Cc1ccccc1)OP(=O)(O)CCCCc1ccccc1` (configuration not stated), the IC50 is over 1000 nM.

As to `O=C(O)CCNC(=O)C(Cc1ccccc1)CP(=O)(O)O` (configuration not stated), the IC50 stood at 207 nM.

Regarding `O=C(O)CCNC(=O)C(Cc1ccc(-c2ccc(F)cc2)cc1)NCP(=O)(O)O` (configuration not stated), half-maximal inhibition (IC50) required 14 nM.

Compound `O=C(O)CCNC(=O)[C@H](Cc1ccc(-c2ccccc2)cc1)NCP(=O)(O)Oc1ccccc1` registered an IC50 of 238 nM.

On to `COP(=O)(O)CNC(Cc1ccc(-c2ccccc2)cc1)C(=O)NCCC(=O)O` (configuration not stated), for which half-maximal inhibition (IC50) was put at 301 nM.

The compound `O=C(O)CCNC(=O)C(Cc1ccccc1)NCP(=O)(O)O` (configuration not stated) registered an IC50 of 1150 nM.

Regarding `O=C(O)CCCNC(=O)C(Cc1ccc(-c2ccccc2)cc1)NCP(=O)(O)O` (configuration not stated), the IC50 is 11 nM.

For `O=C(O)CNC(=O)C(Cc1ccc(-c2ccccc2)cc1)NCP(=O)(O)O` (configuration not stated), the midpoint of inhibition, the IC50, lay at 5 nM.

A word on the IC50: it is the concentration that inhibits the measured activity by half.
